ChEMBL document CHEMBL3588757, “Structure-based design, synthesis and biological testing of piperazine-linked bis-epipodophyllotoxin etoposide analogs” (Bioorg Med Chem, 2015)

Experiments:
Type in all cases: functional
MDA-MB-468 [1] = experiment: Cytotoxicity against human MDA-MB-468 cells assessed as cell growth at 0.5 uM by SRB assay; details: read-out: Activity
T47D = experiment: Cytotoxicity against human T47D cells by SRB assay
Outline: (§1)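 NCI-60 panel screen; 5-dose testing giving GI50 per cell line, plus a single 10 µM one-dose test. Method details not given beyond the NCI screen.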

TK-10 [2] = experiment: Cytotoxicity against human TK10 cells assessed as cell growth at 0.05 uM by SRB assay; details: read-out: Activity
[3] = Cytotoxicity against human NCI-ADR-RES cells assessed as cell growth at 5 uM by SRB assay; details: read-out: Activity
RPMI-8226 = experiment: Cytotoxicity against human RPMI8226 cells assessed as cell growth at 50 uM by SRB assay; details: read-out: Activity
LOX IMVI = experiment: Cytotoxicity against human LOXIMVI cells by SRB assay; outline: as §1
PC-3 = experiment: Cytotoxicity against human PC3 cells assessed as cell growth at 0.05 uM by SRB assay; details: read-out: Activity
HOP-92 = experiment: Cytotoxicity against human HOP92 cells assessed as cell growth at 5 uM by SRB assay; details: read-out: Activity
Outline: (§2)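 Measured in the NCI-60 human tumour cell line panel using five-dose testing. Growth was recorded at each dose for each cell line, and a GI50 was derived for each line.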

UACC-257 = experiment: Cytotoxicity against human UACC257 cells assessed as cell growth at 5 uM by SRB assay; details: read-out: Activity
TK-10 [4] = experiment: Cytotoxicity against human TK10 cells assessed as cell growth at 50 uM by SRB assay; details: read-out: Activity
MDA-MB-468 [5] = experiment: Cytotoxicity against human MDA-MB-468 cells assessed as cell growth at 50 uM by SRB assay; details: read-out: Activity
HCT-116 = experiment: Cytotoxicity against human HCT116 cells assessed as cell growth at 0.005 uM by SRB assay; details: read-out: Activity; outline: as §2
A549 = experiment: Cytotoxicity against human A549/ATCC cells by SRB assay
NCI-H522 [6] = experiment: Cytotoxicity against human NCI-H522 cells assessed as cell growth at 0.005 uM by SRB assay; details: read-out: Activity
KM12 = experiment: Cytotoxicity against human KM12 cells assessed as cell growth at 0.005 uM by SRB assay; details: read-out: Activity
SN12C = experiment: Cytotoxicity against human SN12C cells assessed as cell growth at 0.005 uM by SRB assay; details: read-out: Activity
[7] = Cytotoxicity against human NCI-ADR-RES cells by SRB assay; outline: as §1
M14 = experiment: Cytotoxicity against human M14 cells assessed as cell growth at 0.05 uM by SRB assay; details: read-out: Activity
NCI-H522 [8] = experiment: Cytotoxicity against human NCI-H522 cells assessed as cell growth at 0.5 uM by SRB assay; details: read-out: Activity
CAKI-1 = experiment: Cytotoxicity against human Caki1 cells assessed as cell growth at 0.05 uM by SRB assay; details: read-out: Activity
[9] = Cytotoxicity against human Hs578T cells assessed as cell growth at 5 uM by SRB assay; details: Hs-578T, read-out: Activity; outline: as §2
OVCAR-3 = experiment: Cytotoxicity against human OVCAR3 cells assessed as cell growth at 0.5 uM by SRB assay; details: read-out: Activity
NCI-H522 [10] = experiment: Cytotoxicity against human NCI-H522 cells assessed as cell growth at 50 uM by SRB assay; details: read-out: Activity
U-251 = experiment: Cytotoxicity against human U251 cells by SRB assay; outline: as §1
[11] = read-out: LC50 (the source's name)
[12] = read-out: pLC50 (the source's name) (converted)

Question: With `COc1cc([C@@H]2c3cc4c(cc3[C@@H](NC(=O)CN3CCN(CCCCCCCCCCN5CCN(CC(=O)N[C@@H]6c7cc8c(cc7[C@@H](c7cc(OC)c(O)c(OC)c7)[C@H]7C(=O)OC[C@@H]76)OCO8)CC5)CC3)[C@H]3COC(=O)[C@H]23)OCO4)cc(OC)c1O` as the compound, how does the growth at 0.5 µM (MDA-MB-468 [1]) read?
Answer: 73%

Question: And the GI50 (T47D; read-out: GI50)?
Answer: 0.463 µM

Question: What about the CC50 (T47D; [11]) of the same compound?
Answer: > 50 µM

Question: What about the TGI (T47D; read-out: TGI) of the same compound?
Answer: 9.74 µM

Question: And the GI50 (T47D; read-out: pGI50 (converted))?
Answer: 0.468 µM

Question: What about the CC50 (T47D; [12]) of the same compound?
Answer: > 50.1 µM

Question: And the TGI (T47D; read-out: pTGI (converted))?
Answer: 9.77 µM

Question: And the growth at 0.05 µM (TK-10 [2])?
Answer: 91%

Question: What about the growth at 5 µM [3] of the same compound?
Answer: 53%

Question: And the growth at 50 µM (RPMI-8226)?
Answer: -13%

Question: What about the GI50 (LOX IMVI; read-out: GI50) of the same compound?
Answer: 0.0731 µM

Question: What about the GI50 (LOX IMVI; read-out: pGI50 (converted)) of the same compound?
Answer: 0.0724 µM

Question: What about the growth at 0.05 µM (PC-3) of the same compound?
Answer: 89%

Question: And the growth at 5 µM (HOP-92)?
Answer: -9%

Question: And the growth at 5 µM (UACC-257)?
Answer: -97%

Question: What about the growth at 50 µM (TK-10 [4]) of the same compound?
Answer: -98%

Question: What about the growth at 50 µM (MDA-MB-468 [5]) of the same compound?
Answer: -69%

Question: And the growth at 0.005 µM (HCT-116)?
Answer: 99%

Question: And the GI50 (A549; read-out: GI50)?
Answer: 0.0172 µM

Question: And the CC50 (A549; [11])?
Answer: > 50 µM

Question: And the TGI (A549; read-out: TGI)?
Answer: 0.883 µM

Question: And the GI50 (A549; read-out: pGI50 (converted))?
Answer: 0.0174 µM

Question: What about the CC50 (A549; [12]) of the same compound?
Answer: > 50.1 µM

Question: What about the TGI (A549; read-out: pTGI (converted)) of the same compound?
Answer: 0.891 µM

Question: What about the growth at 0.005 µM (NCI-H522 [6]) of the same compound?
Answer: 97%

Question: What about the growth at 0.005 µM (KM12) of the same compound?
Answer: 97%

Question: What about the growth at 0.005 µM (SN12C) of the same compound?
Answer: 94%

Question: And the GI50 ([7]; read-out: GI50)?
Answer: 6.48 µM

Question: What about the CC50 [7, 11] of the same compound?
Answer: > 50 µM

Question: What about the TGI ([7]; read-out: TGI) of the same compound?
Answer: > 50 µM

Question: And the GI50 ([7]; read-out: pGI50 (converted))?
Answer: 6.46 µM

Question: And the CC50 [7, 12]?
Answer: > 50.1 µM

Question: What about the TGI ([7]; read-out: pTGI) of the same compound?
Answer: > 50.1 µM

Question: What about the growth at 0.05 µM (M14) of the same compound?
Answer: 94%

Question: And the growth at 0.5 µM (NCI-H522 [8])?
Answer: 14%

Question: And the growth at 0.05 µM (CAKI-1)?
Answer: 89%

Question: And the growth at 5 µM [9]?
Answer: 41%

Question: What about the growth at 0.5 µM (OVCAR-3) of the same compound?
Answer: 63%

Question: What about the growth at 50 µM (NCI-H522 [10]) of the same compound?
Answer: -55%

Question: What about the GI50 (U-251; read-out: GI50) of the same compound?
Answer: 0.532 µM

Question: What about the CC50 (U-251; [11]) of the same compound?
Answer: 23.4 µM

Question: And the TGI (U-251; read-out: TGI)?
Answer: 6.27 µM
